Experimental data taken from ChEMBL document CHEMBL1134283, “Rational design, discovery, and synthesis of a novel series of potent growth hormone secretagogues” (J Med Chem, 2001).
Where a SMILES comes first, the peptide text is derived from it. [ ]: non-standard residue; d: D form. d2Nal = N[C@H](Cc1ccc2ccccc2c1)C(=O)O; d(hPhe) = N[C@H](CCc1ccccc1)C(=O)O; Aib = CC(C)(N)C(=O)O

Species: Rattus norvegicus
Assay: Effective concentration for ability to release growth hormone from rat pituitary cells
Assay type: functional, cell-based
Conditions: Pituitary gland cell
In short: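 Rat anterior pituitaries were digested with 0.2% collagenase, 0.2% hyaluronidase and 200 U/mL DNase I. Cells were plated at 1.0 × 10⁵ cells/mL in DMEM with 7.5% horse serum and 5.0% fetal calf serum and cultured 3 days. After washes in medium with 20 mM HEPES pH 7.4, cells were exposed to compound for 15 min at 37 °C. Released GH was measured by RIA. EC50 was referenced to the maximal GH level from 10^-8 M KP-102.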

Question: NCCNC(=O)[C@@H](Cc1ccc2ccccc2c1)NC(=O)CN1C(=O)CCS(=O)(=O)c2ccccc21 was tested. Which EC50 did it give?
Answer: 100 nM

Question: Which EC50 does the source give for NCC(O)CNC(=O)[C@@H](Cc1ccc2ccccc2c1)NC(=O)CCCN1C(=O)CCSc2ccccc21 (some centres undefined) here?
Answer: 1 nM

Question: Which EC50 does the source give for NCCNC(=O)[C@@H](Cc1ccc2ccccc2c1)NC(=O)CCN1C(=O)CCS(=O)(=O)c2ccccc21 here?
Answer: 10 nM

Question: O=C(N[C@H](Cc1ccc2ccccc2c1)C(=O)N[C@@H](CO)Cc1ccc2ccccc2c1)C1CCNCC1 was tested. Which EC50 did it give?
Answer: 1.8 nM

Question: NCCNC(=O)[C@H](Cc1ccccc1)NC(=O)CN1C(=O)CCSc2ccccc21 was tested. Which EC50 did it give?
Answer: 1000 nM

Question: For NC(=O)CN(CCc1ccccc1)C(=O)[C@@H](Cc1ccc2ccccc2c1)NC(=O)[C@@H](Cc1ccc2ccccc2c1)NC(=O)C1CCNCC1, which EC50 is on record?
Answer: 0.1 nM

Question: For NCCNC(=O)[C@@H](Cc1ccccc1)NC(=O)CN1C(=O)CCS(=O)(=O)c2ccccc21, which EC50 is on record?
Answer: 1000 nM

Question: With C[C@H](NC(=O)[C@@H](Cc1c[nH]c2ccccc12)NC(=O)[C@@H](N)Cc1c[nH]cn1)C(=O)N[C@@H](Cc1c[nH]c2ccccc12)C(=O)N[C@H](Cc1ccccc1)C(=O)N[C@H](CCCCN)C(N)=O as the molecule, how does the EC50 read?
Answer: 100 nM

Question: For C[C@H](NC(=O)[C@@H](Cc1ccc2ccccc2c1)NC(=O)[C@@H](C)N)C(=O)N[C@@H](Cc1c[nH]c2ccccc12)C(=O)N[C@H](Cc1ccccc1)C(=O)O, which EC50 is on record?
Answer: 10 nM

Question: Which EC50 does the source give for CC(C)[C@H](NC(=O)[C@@H](Cc1c[nH]c2ccccc12)NC(=O)[C@@H](N)Cc1c[nH]cn1)C(=O)N[C@@H](Cc1c[nH]c2ccccc12)C(=O)N[C@H](Cc1ccccc1)C(=O)N[C@@H](CCCCN)C(N)=O (H-H[dW]VW[dF]K-NH2) here?
Answer: > 1000 nM

Question: Which EC50 does the source give for CCOC(=O)[C@@H](CCc1ccccc1)NC(=O)[C@@H](Cc1c[nH]c2ccccc12)NC(=O)C(C)(C)N (H-[Aib]-[dW]-[d(hPhe)]-OEt) here?
Answer: 3 nM

Question: For C[C@H](NC(=O)[C@@H](Cc1ccc2ccccc2c1)NC(=O)[C@@H](C)N)C(=O)N[C@@H](Cc1c[nH]c2ccccc12)C(=O)N[C@H](Cc1ccccc1)C(=O)N[C@@H](CCCCN)C(=O)O (H-[dA][d2Nal]AW[dF]K-OH), which EC50 is on record?
Answer: 1 nM

Question: C[C@H](NC(=O)[C@@H](Cc1ccccc1)NC(=O)[C@@H](C)N)C(=O)N[C@@H](Cc1ccccc1)C(=O)N[C@H](Cc1ccccc1)C(=O)N[C@@H](CCCCN)C(N)=O (H-[dA][dF]AF[dF]K-NH2) was tested. Which EC50 did it give?
Answer: 10 nM

Question: For C[C@H](NC(=O)[C@@H](Cc1ccc2ccccc2c1)NC(=O)[C@@H](C)N)C(=O)N[C@@H](Cc1c[nH]c2ccccc12)C(=O)N[C@H](Cc1ccccc1)C(=O)N[C@@H](CCCCN)C(N)=O [PRALMORELIN] (H-[dA][d2Nal]AW[dF]K-NH2), which EC50 is on record?
Answer: 0.2 nM
